Reference: ChEMBL document CHEMBL1177725, “6-(3,4-dichlorophenyl)-1-[(methyloxy)methyl]-3-azabicyclo[4.1.0]heptane: a new potent and selective triple reuptake inhibitor” (J Med Chem, 2010)
Activity calls are given as the source filed them. The rule behind the calls is not given here.

Key:
Cytochrome P450 3A4 = Cytochrome P450 3A4 (Homo sapiens, UniProt P08684); assay: Inhibition of human CYP3A4 after 10 mins; assay type: ADME
Outline: (§1)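 Recombinant human CYP bactosomes (0.1 mg/mL) were pre-incubated 10 min at 37 °C in 50 mM phosphate pH 7.4 with compound (0.1–10 μM) and a fluorogenic substrate. Substrates: ethoxyresorufin 0.5 μM (1A2), FCA 50 μM (2C9), BMC 10 μM (2C19), MMC 10 μM (2D6), DEF 1 μM or 7-BQ 25 μM (3A4). Adding an NADPH-regenerating system started the reaction, and metabolite fluorescence was read over 10 min. The IC50 came from rate as percent of control; miconazole served as positive control, with triplicates.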

Cytochrome P450 2D6 = Cytochrome P450 2D6 (Homo sapiens, UniProt P10635); assay: Inhibition of human CYP2D6 after 10 mins; assay type: ADME; outline: as §1
Cytochrome P450 2D6, sequence (P10635 whole entry): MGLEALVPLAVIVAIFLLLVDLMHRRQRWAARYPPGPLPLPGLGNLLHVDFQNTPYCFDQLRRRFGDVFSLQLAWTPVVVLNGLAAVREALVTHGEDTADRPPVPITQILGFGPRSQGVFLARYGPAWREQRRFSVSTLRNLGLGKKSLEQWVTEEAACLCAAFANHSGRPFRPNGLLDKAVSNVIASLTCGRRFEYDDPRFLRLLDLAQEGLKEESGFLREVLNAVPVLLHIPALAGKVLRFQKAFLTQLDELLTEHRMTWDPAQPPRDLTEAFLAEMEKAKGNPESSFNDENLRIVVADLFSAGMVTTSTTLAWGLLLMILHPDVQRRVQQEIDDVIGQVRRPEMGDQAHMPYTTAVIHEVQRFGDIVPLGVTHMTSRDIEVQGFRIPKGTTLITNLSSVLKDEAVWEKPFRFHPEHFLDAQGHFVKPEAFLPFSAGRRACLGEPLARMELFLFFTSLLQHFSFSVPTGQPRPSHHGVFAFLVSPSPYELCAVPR

Cytochrome P450 2C19 = Cytochrome P450 2C19 (Homo sapiens, UniProt P33261); assay: Inhibition of human CYP2C19 after 10 mins; assay type: ADME; outline: as §1
Cytochrome P450 2C19, sequence (P33261 whole entry): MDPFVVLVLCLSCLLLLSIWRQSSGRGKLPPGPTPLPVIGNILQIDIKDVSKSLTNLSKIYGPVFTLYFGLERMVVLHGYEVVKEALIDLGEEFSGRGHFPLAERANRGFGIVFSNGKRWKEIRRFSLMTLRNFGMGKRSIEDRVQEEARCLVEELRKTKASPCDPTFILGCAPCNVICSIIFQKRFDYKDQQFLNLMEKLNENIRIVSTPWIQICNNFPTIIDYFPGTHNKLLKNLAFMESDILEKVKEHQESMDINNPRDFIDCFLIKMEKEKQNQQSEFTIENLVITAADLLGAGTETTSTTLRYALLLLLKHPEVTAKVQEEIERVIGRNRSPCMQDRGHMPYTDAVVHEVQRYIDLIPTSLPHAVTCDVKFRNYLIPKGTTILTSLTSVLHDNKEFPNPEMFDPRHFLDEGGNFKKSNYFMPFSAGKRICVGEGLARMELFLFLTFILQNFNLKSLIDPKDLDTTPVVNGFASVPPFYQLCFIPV

Cytochrome P450 2C9 = Cytochrome P450 2C9 (Homo sapiens, UniProt P11712); assay: Inhibition of human CYP2C9 after 10 mins; assay type: ADME; outline: as §1
Cytochrome P450 2C9, sequence (P11712 whole entry): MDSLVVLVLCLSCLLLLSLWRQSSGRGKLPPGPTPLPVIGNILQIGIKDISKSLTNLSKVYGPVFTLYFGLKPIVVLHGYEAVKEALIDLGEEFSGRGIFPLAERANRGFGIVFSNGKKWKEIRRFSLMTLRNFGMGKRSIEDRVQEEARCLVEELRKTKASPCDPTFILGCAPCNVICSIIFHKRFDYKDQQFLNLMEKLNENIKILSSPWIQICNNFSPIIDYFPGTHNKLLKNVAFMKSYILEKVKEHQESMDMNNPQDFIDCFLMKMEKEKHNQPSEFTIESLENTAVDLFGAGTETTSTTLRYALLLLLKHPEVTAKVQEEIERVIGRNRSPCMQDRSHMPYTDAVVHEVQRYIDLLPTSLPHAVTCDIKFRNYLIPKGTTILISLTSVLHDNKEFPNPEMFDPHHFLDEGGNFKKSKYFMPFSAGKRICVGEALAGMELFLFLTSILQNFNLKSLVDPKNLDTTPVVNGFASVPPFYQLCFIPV

Cytochrome P450 1A2 = biological target: T1, Cytochrome P450 1A2 (Homo sapiens, UniProt P05177); assay: Inhibition of human CYP1A2 after 10 mins; assay type: ADME; outline: as §1
T1 sequence (P05177 whole entry): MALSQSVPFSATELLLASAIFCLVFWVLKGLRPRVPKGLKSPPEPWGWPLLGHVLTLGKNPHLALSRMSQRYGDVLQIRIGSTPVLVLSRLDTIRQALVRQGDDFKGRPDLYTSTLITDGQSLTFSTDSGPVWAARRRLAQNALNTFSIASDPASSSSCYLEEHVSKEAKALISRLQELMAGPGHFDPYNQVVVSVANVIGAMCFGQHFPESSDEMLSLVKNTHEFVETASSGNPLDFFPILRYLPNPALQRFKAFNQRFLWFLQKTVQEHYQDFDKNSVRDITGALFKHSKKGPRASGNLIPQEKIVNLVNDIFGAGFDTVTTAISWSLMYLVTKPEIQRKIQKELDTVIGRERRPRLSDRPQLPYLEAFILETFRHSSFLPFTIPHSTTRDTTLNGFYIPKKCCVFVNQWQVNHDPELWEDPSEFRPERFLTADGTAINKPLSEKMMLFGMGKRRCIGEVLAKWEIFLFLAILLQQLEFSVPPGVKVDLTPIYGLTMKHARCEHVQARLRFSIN

[1] = biological target: Sodium-dependent dopamine transporter (Homo sapiens, UniProt Q01959); assay: Displacement of [N-methyl-3H]WIN-35428 from human recombinant DAT expressed in pig LLCPK cells after 2 hrs by liquid scintillation counting; assay type: cell-based
Sodium-dependent dopamine transporter, sequence (Q01959 whole entry): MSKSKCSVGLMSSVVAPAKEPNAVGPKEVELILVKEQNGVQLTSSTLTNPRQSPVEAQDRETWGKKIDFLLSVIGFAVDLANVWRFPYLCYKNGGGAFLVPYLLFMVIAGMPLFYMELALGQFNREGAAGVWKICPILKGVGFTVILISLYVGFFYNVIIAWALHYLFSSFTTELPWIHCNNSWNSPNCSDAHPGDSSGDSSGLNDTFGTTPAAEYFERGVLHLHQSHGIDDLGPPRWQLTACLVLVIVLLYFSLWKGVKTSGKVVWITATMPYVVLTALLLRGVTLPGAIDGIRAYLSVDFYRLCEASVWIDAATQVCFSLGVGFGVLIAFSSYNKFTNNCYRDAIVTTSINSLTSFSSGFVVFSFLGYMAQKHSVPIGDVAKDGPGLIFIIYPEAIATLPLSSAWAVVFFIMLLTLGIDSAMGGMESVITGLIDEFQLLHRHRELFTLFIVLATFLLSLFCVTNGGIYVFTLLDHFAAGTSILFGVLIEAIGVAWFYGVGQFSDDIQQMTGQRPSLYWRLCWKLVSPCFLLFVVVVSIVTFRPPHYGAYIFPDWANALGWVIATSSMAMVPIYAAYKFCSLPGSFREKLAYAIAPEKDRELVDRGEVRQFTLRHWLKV

[2] = biological target: Sodium-dependent noradrenaline transporter (Homo sapiens, UniProt P23975); assay: Displacement of [N-methyl-3H]nisoxetine from human recombinant NET expressed in pig LLCPK cells after 2 hrs by liquid scintillation counting; assay type: cell-based
Sodium-dependent noradrenaline transporter, sequence (P23975 whole entry): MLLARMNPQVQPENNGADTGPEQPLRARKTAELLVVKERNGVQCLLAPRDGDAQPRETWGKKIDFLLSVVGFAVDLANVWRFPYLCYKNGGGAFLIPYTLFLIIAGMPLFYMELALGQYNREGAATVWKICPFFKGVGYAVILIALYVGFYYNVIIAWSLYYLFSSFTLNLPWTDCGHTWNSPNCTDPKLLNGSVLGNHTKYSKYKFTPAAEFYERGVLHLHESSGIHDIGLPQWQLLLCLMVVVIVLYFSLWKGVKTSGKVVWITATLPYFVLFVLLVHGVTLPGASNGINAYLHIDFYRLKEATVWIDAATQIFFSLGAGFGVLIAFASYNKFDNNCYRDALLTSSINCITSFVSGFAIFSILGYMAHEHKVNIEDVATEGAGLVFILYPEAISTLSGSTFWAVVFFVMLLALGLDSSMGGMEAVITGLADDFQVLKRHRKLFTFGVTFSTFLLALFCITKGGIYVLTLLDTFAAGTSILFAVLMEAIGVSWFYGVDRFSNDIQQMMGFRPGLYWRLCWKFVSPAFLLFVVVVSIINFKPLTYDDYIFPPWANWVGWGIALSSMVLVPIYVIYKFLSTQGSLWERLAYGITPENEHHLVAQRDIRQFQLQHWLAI

[3] = biological target: Sodium-dependent serotonin transporter (Homo sapiens, UniProt P31645); assay: Displacement of [N-methyl-3H]citalopram from human recombinant SERT expressed in pig LLCPK cells after 2 hrs by liquid scintillation counting; assay type: cell-based
Sodium-dependent serotonin transporter, sequence (P31645 whole entry): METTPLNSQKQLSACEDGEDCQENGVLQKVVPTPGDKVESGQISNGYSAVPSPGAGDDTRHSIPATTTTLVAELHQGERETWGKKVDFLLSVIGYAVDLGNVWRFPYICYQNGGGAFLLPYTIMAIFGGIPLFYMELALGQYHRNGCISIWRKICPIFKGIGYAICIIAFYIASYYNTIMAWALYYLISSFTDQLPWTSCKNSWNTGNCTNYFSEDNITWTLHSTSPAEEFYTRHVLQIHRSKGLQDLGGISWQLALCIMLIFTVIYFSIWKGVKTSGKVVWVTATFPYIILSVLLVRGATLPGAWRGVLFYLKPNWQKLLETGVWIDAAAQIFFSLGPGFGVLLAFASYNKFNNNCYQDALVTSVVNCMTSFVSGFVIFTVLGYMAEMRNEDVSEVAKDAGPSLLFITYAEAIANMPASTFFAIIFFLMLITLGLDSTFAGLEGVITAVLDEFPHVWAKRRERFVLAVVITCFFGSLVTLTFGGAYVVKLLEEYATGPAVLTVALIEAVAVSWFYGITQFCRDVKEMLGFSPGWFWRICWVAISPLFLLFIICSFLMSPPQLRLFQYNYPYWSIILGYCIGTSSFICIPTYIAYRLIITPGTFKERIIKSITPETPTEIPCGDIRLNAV

Liver microsomes [4] = assay: Intrinsic clearance in rat liver microsomes assessed per gram of protein at 0.5 uM after 30 mins; assay type: ADME, Microsome; conditions: 0.5 h
Outline: (§2)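 Compound at 0.5 μM with liver microsomes (0.5 mg protein/mL) in 50 mM phosphate pH 7.4 at 37 °C, started with NADPH. Samples at 0, 3, 6, 9, 15 and 30 min were quenched in acetonitrile and analysed by HPLC-MS/MS. Cli came from the first-order elimination constant, scaled assuming 52.5 mg microsomal protein/g.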

Liver microsomes [5] = assay: Intrinsic clearance in human liver microsomes assessed per gram of protein at 0.5 uM after 30 mins; assay type: ADME, Microsome; conditions: 0.5 h; outline: as §2
Mus musculus [6] = assay: Antidepressant like activity in mouse assessed as reduction of immobility time at 3 to 30 mg/kg, po administered 2 hrs before test measured during final 4 mins of the 6 mins session by forced swimming test; assay type: functional, organism-based
Rattus norvegicus [7] = assay: Increase of extracellular serotonin level in CD rat nucleus accumbens at 3 mg/kg, ip measured up to 180 mins by microdialysis method; assay type: functional, organism-based; parameters: dose 3 mg/kg
Outline: (§3)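 Probes of 2 or 4 mm were perfused with artificial CSF at 1.1 μL/min for 2 h, then dosing was 3 mg/kg ip. Dialysate was collected every 20 min into oxalic acid. NE, DA and 5-HT were measured by HPLC with electrochemical detection and expressed as percent of the mean of three basal samples.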

Rattus norvegicus [8] = assay: Increase of extracellular dopamine level in CD rat nucleus accumbens at 3 mg/kg, ip measured up to 180 mins by microdialysis method; assay type: functional, organism-based; parameters: dose 3 mg/kg; outline: as §3
Rattus norvegicus [9] = assay: Increase of extracellular norepinephrine level in CD rat nucleus accumbens at 3 mg/kg, ip measured up to 180 mins by microdialysis method; assay type: functional, organism-based; parameters: dose 3 mg/kg; outline: as §3
Rattus norvegicus [10] = assay: Increase of extracellular dopamine level in CD rat medial prefrontal cortex at 3 mg/kg, ip measured up to 180 mins by microdialysis method; assay type: functional, organism-based; parameters: dose 3 mg/kg; outline: as §3
Rattus norvegicus [11] = assay: Increase of extracellular norepinephrine level in CD rat medial prefrontal cortex at 3 mg/kg, ip measured up to 180 mins by microdialysis method; assay type: functional, organism-based; parameters: dose 3 mg/kg; outline: as §3
Mus musculus [12] = assay: Potentiation of 5-hydroxytryptophan-induced stereotypic behavior in po dosed mouse administered 2 hrs before 5-hydroxytryptophan challenge measured for 30 mins; assay type: functional, organism-based
Outline: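 Mice got oral drug 120 min before an ip 5-HTP challenge (100 mg/kg), then sat singly in a perspex box for scoring of stereotyped behaviour. Oral doses were 3, 10 and 30 mg/kg.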

Rattus norvegicus [13] = assay: Increase of extracellular serotonin level in CD rat medial […] at 3 mg/kg, ip measured up to 180 mins by microdialysis method; assay type: functional, organism-based; parameters: dose 3 mg/kg; outline: as §3
Mus musculus [14] = assay: Potentiation of 5-hydroxytryptophan-induced stereotypic behavior in mouse at 10 mg/kg, po administered 2 hrs before 5-hydroxytryptophan challenge measured for 30 mins; assay type: functional, organism-based; parameters: dose 10 mg/kg
Outline: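 Mice were dosed orally at 3, 10 or 30 mg/kg 120 min before an ip injection of 5-HTP (100 mg/kg). Each mouse was then placed alone in a perspex box, and 5-HTP-induced stereotyped behaviour was assessed.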

Cytochrome P450 3A4, sequence (P08684 whole entry): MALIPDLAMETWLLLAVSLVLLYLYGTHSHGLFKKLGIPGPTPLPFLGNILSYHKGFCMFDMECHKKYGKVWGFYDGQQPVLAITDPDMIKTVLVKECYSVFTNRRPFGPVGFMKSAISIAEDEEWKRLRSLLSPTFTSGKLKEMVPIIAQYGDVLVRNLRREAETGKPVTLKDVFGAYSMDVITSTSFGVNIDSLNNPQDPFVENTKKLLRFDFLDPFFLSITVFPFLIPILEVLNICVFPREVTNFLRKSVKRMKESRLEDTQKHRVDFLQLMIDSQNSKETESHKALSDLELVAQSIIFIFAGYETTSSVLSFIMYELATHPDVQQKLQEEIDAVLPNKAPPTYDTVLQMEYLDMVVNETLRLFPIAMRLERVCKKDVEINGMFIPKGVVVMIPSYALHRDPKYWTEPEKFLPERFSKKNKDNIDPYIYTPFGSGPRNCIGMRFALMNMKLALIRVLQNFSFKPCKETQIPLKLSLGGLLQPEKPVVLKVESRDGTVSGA

| SMILES | IC50 (Cytochrome P450 3A4) [µM] | IC50 (Cytochrome P450 2D6) [µM] | IC50 (Cytochrome P450 2C19) [µM] | IC50 (Cytochrome P450 2C9) [µM] | IC50 (Cytochrome P450 1A2) [µM] | Ki [1] [µM] | Ki [2] [µM] | Ki [3] [µM] | CL (Liver microsomes [4]) [mL/min/g] | CL (Liver microsomes [5]) [mL/min/g] | Activity (Mus musculus [6]) | Activity (Rattus norvegicus [7]) | Activity (Rattus norvegicus [8]) | Activity (Rattus norvegicus [9]) | Activity (Rattus norvegicus [10]) | Activity (Rattus norvegicus [11]) | Activity (Mus musculus [12]) | Activity (Rattus norvegicus [13]) | Activity (Mus musculus [14]) |
| --- | --- | --- | --- | --- | --- | --- | --- | --- | --- | --- | --- | --- | --- | --- | --- | --- | --- | --- | --- |
| COC[C@@]12CNCC[C@]1(c1ccc(Cl)c(Cl)c1)C2 (racemic) [GSK1360707] | 10 | 3 | 10 | 10 | 10 | 0.0251 | 0.0126 | 0.00158 |  |  |  |  |  |  |  |  |  |  |  |
| COC[C@@]12CNCC[C@]1(c1ccc(Cl)c(Cl)c1)C2 (relative stereo; 18) [GSK1360707] | 10 | 3 | 10 | 10 | 10 | 0.1 | 0.126 | 0.02 | 1.8 | 1.4 |  |  |  |  |  |  |  |  |  |
| COC[C@@]12CCNC[C@]1(c1ccc(Cl)c(Cl)c1)C2 (racemic) [RAC-1-(3,4-DICHLOROPHENYL)-6-(METHOXYMETHYL)-2-AZABICYCLO[4.1.0]HEPTANE (ENANTIOMERS)] |  |  |  |  |  | 0.126 | 0.2 | 0.0316 | 1.8 | 1.4 |  |  |  |  |  |  |  |  |  |
| COC[C@@]12CNCC[C@]1(c1ccc(Cl)c(Cl)c1)C2 (relative stereo; 17) |  |  |  |  |  |  |  |  |  |  | Active | Active | Active | Active | Active | Active | Dose-dependent effect | Active |  |
| COC[C@@]12CNCC[C@]1(c1ccc3ccccc3c1)C2 (single isomer, unassigned; 28) [1-(METHOXYMETHYL)-6-(NAPHTHALEN-2-YL)-3-AZABICYCLO[4.1.0]HEPTANE (ENANTIOMERIC MIX)] | 8 | 8 | 8 | 8 | 8 | 0.0126 | 0.01 | 0.000126 | 17 | 1.2 |  |  |  |  |  |  |  |  |  |
| CN(C)CCCC1(c2ccc(F)cc2)OCc2cc(C#N)ccc21 (stereo not given) |  |  |  |  |  |  |  |  |  |  |  |  |  |  |  |  |  |  | Active |
| C=CCC(OC)[C@]12CNCC[C@]1(c1ccc(Cl)c(Cl)c1)C2 (mixture of isomers; form 1) [6-(3,4-DICHLOROPHENYL)-1-[1-(METHYLOXY)-3-BUTEN-1-YL]-3-AZABICYCLO[4.1.0]HEPTANE (DIASTEREOMERIC MIX)] | 3 | 3 | 3 | 3 | 3 | 0.00126 | 0.001 | 0.000126 |  |  |  |  |  |  |  |  |  |  |  |
